# This is a sample that favours compounds with a hit; in the whole collection about 2.2% have one here.
# miR122 inh – blocks miR-122 activity in Huh7 sensor cells; Huh7 miR-122 Renilla luciferase sensor, 48 h; neutral wells = 0, positive control = 100; activation (reporter increase), % at 12.5 µM; 340,000 compounds, 0.3% hits; AID 602342;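 active means mean replicate activation score at least 90 and every replicate individually at or above 90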;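 further: higher luciferase means less miR-122 activity so hits act as miR-122 inhibitors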
# Jurkat NFkB inh – inhibitors of the PMA/ionomycin-induced NF-kB reporter in Jurkat cells. PMA/ionomycin-induced NF-kB luciferase reporter, luminescence. inhibition, % at 4 µM. 330,000 compounds, 0.53% hits; in the data active means inhibition above about 50%
# NR2E3 ag-1 – agonists of human nuclear receptor NR2E3. Q9Y5X4. 320,000 compounds, 0.12% hits. inhibition of corepressor binding, % at 4.78 µM. GST-NR2E3/biotin-RetCOR TR-FRET, 1536-well;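 active means percent inhibition above the cutoff of mean plus 3 SD of all tested compounds, set per screening campaign, cut at about 20% in these data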
# Target sequence (Q9Y5X4 whole entry, looked up): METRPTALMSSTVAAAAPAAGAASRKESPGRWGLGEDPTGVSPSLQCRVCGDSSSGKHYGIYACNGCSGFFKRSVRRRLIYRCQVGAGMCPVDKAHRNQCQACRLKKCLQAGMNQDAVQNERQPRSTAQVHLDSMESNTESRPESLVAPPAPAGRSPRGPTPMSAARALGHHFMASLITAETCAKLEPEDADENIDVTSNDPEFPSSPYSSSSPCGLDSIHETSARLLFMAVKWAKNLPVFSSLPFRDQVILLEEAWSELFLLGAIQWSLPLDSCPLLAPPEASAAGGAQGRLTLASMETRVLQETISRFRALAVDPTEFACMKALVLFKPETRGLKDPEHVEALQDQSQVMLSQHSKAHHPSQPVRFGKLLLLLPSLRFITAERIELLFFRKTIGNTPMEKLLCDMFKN
#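 System: GST-tagged NR2E3 plus biotinylated RetCOR corepressor; Buffer or medium: pH 7.5 Tris-based buffer; Probe or stimulus: RetCOR corepressor, biotinylated, 7 nM; Doses: compound at 4.8 µM, single dose; Schedule: 5 h incubation at 4 °C; Technique: time-resolved FRET; Evaluation: percent inhibition of TR-FRET ratio; Replication: one well per compound, singlicate testing.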
# NR2E3 ag-2 – agonists of human NR2E3 nuclear receptor; Q9Y5X4; CHO-S Gal4-NCOR/VP16-NR2E3 two-hybrid, luciferase; inhibition of corepressor binding, % at 3.98 µM; 360,000 compounds, 0.35% hits;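 active means inhibition above the mean of all tested compounds plus 3 SD, cut at about 70% in these data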;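 further: higher means lower luciferase signal from less NR2E3 corepressor binding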
# 697 NFkB inh – lowers PMA/ionomycin-induced NF-kB signal in 697 B cells; 697 B-cell NF-kB luciferase reporter, 16 h; AID 435022; 330,000 compounds, 0.33% hits; inhibition, % at 4 µM; in the data active means inhibition above about 35%
# FGF22 binding – shifts melting point of recombinant human FGF22. Q9HCT0. recombinant FGF22 thermal shift, SYPRO orange fluorescence; percent of sucrose octasulfate shift, DMSO zero. activity (Tm shift, normalised), % at 9.99 µM. 340,000 compounds, 1.5% hits. AID 651658;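 active means mean Tm shift, scaled 0 neutral to 100 positive control, at about 1.3% or above, every replicate too, limit read from the data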
# NR2E3 agonist cf – NR2E3 (human) agonism, confirmation; activation (reported as inhibition), % at 3.98 µM; AID 2379; shares compounds with NR2E3 ag-1; 360 compounds, 39% hits; cell-free NR2E3 corepressor release, TR-FRET, 5 h; in the data active means activation above about 20%
# PPARg-NCOR2 ctr – counter-screen for NR2E3 agonists: human PPARgamma-NCOR2 interaction agonists | shares compounds with NR2E3 ag-1 | TR-FRET PPARg-NCOR2 coregulator interaction, biochemical | inhibition, % at 3.98 µM | 360 compounds, 45% hits | AID 504787; in the data active means inhibition above about 20%
# A number is an active result; – = inactive; · = no result shown.
SMILES,miR122 inh,Jurkat NFkB inh,NR2E3 ag-1,NR2E3 ag-2,697 NFkB inh,FGF22 binding,NR2E3 agonist cf,PPARg-NCOR2 ctr
C[C@H](CO)N1C[C@H](C)[C@@H](CN(C)Cc2ccncc2)Oc2cc(-c3cccnc3)ccc2S1(=O)=O,–,·,·,·,·,–,·,·
CCOc1ccccc1NC(=O)CSc1nc(N)c(C#N)cc1C#N,–,–,43,–,–,·,33,54
N#Cc1c(NC(=O)c2ccc(Br)o2)n(-c2ccccc2)c2nc3ccccc3nc12,–,–,24,–,–,–,38,54
COc1ccc2cc3cc(C(=O)N4CCN(C5CCCCC5)CC4)oc3nc2c1,–,–,–,–,–,·,·,·
CO[C@@H]1CN(C)C(=O)c2cc(NC(=O)c3cccc(F)c3)ccc2OC[C@H](C)N(C(C)=O)C[C@H]1C,–,·,·,·,·,·,·,·
N/C(=N\OC(=O)COc1ccc2ccccc2c1Br)c1cccnc1,·,–,21,·,–,–,–,–
CN(CC(=O)NCCC1=CCCCC1)S(=O)(=O)c1ccc2c(c1)c(=O)n(C)c(=O)n2C,–,–,24,–,–,–,–,–
c1coc(-c2nc(-c3ccco3)c(-c3ccco3)nc2-c2ccco2)c1,–,–,42,–,–,·,–,–
CC(C)CC#Cc1cnc2c(c1)C(=O)N([C@@H](C)CO)C[C@@H](C)[C@H](CN(C)C(=O)c1cnccn1)O2,–,·,·,·,·,–,·,·
C=CCn1c(NS(=O)(=O)c2ccccc2)c(S(=O)(=O)c2ccc(C)cc2)c2nc3ccccc3nc21,–,·,44,–,·,–,–,88
CC(=O)N(C)C[C@@H]1Oc2ncc(C#Cc3cccc(F)c3)cc2C(=O)N([C@H](C)CO)C[C@H]1C,–,·,·,·,·,–,·,·
C[C@@H]1CN([C@H](C)CO)C(=O)c2cccc(NC(=O)Nc3ccc(C(F)(F)F)cc3)c2O[C@@H]1CN(C)Cc1ccc(C(=O)Nc2ccccc2N)cc1,·,·,·,·,·,–,·,·
COc1ccc2[nH]cc(CCNC(=O)Cc3ccc(Br)cc3)c2c1,–,–,–,–,–,–,·,·
C[C@@H]1CN([C@@H](C)CO)C(=O)Cc2cc(NC(=O)CCC(F)(F)F)ccc2O[C@@H]1CN(C)Cc1ccc(C(=O)O)cc1,–,·,·,·,·,–,·,·
C[C@@H]1CN([C@H](C)CO)C(=O)c2cccc(NS(=O)(=O)c3cccs3)c2O[C@@H]1CN(C)C(=O)Nc1ccccc1,–,·,·,·,·,·,·,·
C[C@@H]1CN([C@H](C)CO)C(=O)c2cc(NS(=O)(=O)c3ccc(F)cc3)ccc2O[C@H]1CN(C)Cc1ccc(Oc2ccccc2)cc1,–,·,·,·,·,–,·,·
COc1cccc(CNC(=O)CCCn2c(=S)[nH]c3cc4c(cc3c2=O)OCO4)c1,–,–,26,–,–,–,31,36
Cc1cc(C(=O)OCC(=O)c2ccc(Br)s2)no1,–,–,25,–,–,–,–,–
C[C@H](CO)N1C[C@H](C)[C@@H](CN(C)C(=O)CC2CC2)Oc2cc(C#CCN(C)C)ccc2S1(=O)=O,–,·,·,·,·,–,·,·
O=C(O[C@@H]1OC2COC(=O)c3cc(O)c(O)c(O)c3-c3c(cc(O)c(O)c3O)C(=O)O[C@@H]([C@H]1O)[C@@H]2O)c1cc(O)c(O)c(O)c1,–,·,24,–,·,·,–,–
O=C(C1=C(O)C(=O)N(Cc2ccco2)C1c1cccnc1)c1cc2ccccc2o1 (stereo not given),–,–,38,–,–,·,43,42
O=C(CSc1nc(-c2ccccc2)nc2ccc(F)cc12)Nc1cccc(C(=O)O)c1,–,–,–,–,–,–,·,·
CC(=O)N(C)C[C@H]1Oc2cc(-c3ccccc3C)ccc2S(=O)(=O)N([C@H](C)CO)C[C@H]1C,–,·,·,·,·,–,·,·
COc1cccc2cc(C(=O)C3=C(O)C(=O)N(Cc4ccco4)C3c3cccnc3)oc12 (stereo not given),–,–,28,–,–,·,20,24
CCOC(=O)Cc1csc(-n2sc3ccccc3c2=O)n1,–,–,32,–,–,–,–,22
Cc1c(Br)c(=O)oc2c(C)c(O)ccc12,·,–,21,–,–,·,–,–
C[C@@H]1CCCCO[C@H](CN(C)C(=O)Nc2ccc(F)cc2)[C@H](C)CN([C@@H](C)CO)C(=O)c2cc(NC(=O)Nc3ccccc3)ccc2O1,–,·,·,·,·,–,·,·
N#CCC(N)=C(C#N)C#N,–,–,26,–,–,–,–,–

# Assay outcomes: PubChem, several laboratories
